Substitutions are numbered along the chain they refer to. No end group written: not given here.

First the molecules themselves.
T1: PHD1 domain of histone demethylase KDM5A (S287–E344) (UniProt P29375 287-344, 15N- or 13C-,15N-labeled)
T1 sequence (looked up): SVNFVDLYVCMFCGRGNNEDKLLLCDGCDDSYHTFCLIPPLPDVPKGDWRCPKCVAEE

T2: GST–PHD1 V330A (KDM5A S287–K347) (UniProt P29375 287-347, V330A)
T2 sequence (looked up): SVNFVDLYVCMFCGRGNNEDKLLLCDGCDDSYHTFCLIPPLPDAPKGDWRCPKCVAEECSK

T3: GST–PHD1 Y294A (KDM5A S287–K347) (UniProt P29375 287-347, Y294A)
T3 sequence (looked up): T2 sequence (looked up) with Y8A, A44V

T4: GST–PHD1 WT (KDM5A S287–K347) (UniProt P29375 287-347)
T4 sequence (looked up): T2 sequence (looked up) with A44V

T5: GST–PHD1 D292N (KDM5A S287–K347) (UniProt P29375 287-347, D292N)
T5 sequence (looked up): T2 sequence (looked up) with D6N, A44V

The target in the first test is T1, PHD1 domain of histone demethylase …. Kind of test: NMR titration.
Settings: not given
On to ARTK(Me3)QTARKS (peptide, UniProt P68431 2-11, looked up) [histone H3K4me3 10mer peptide], for which the binding result is reported as “binds”.

With ARTK(Me)QTARKS (peptide, UniProt P68431 2-11, looked up) [histone H3K4me1 10mer peptide], the binding result is “binds”.

With ARTK(Me2)QTARKS (peptide, UniProt P68431 2-11, looked up) [histone H3K4me2 10mer peptide], the binding result is “binds”.

ARTKQTARKS (peptide, UniProt P68431 2-11, looked up) [histone H3 10mer peptide (A1–S10), unmodified]: the binding result is listed as “binds”.

A further test has as its target T2, GST–PHD1 V330A (KDM5A S287–K347). Kind of test: fluorescence polarisation.
Settings: not given
As for ARTK(Me3)QTARKS (peptide, UniProt P68431 2-11, looked up) [histone H3K4me3 10mer peptide], the binding result is “binds”.

For the molecule ARTK(Me)QTARKS (peptide, UniProt P68431 2-11, looked up) [histone H3K4me1 10mer peptide], the binding result is reported as “binds”.

As to ARTK(Me2)QTARKS (peptide, UniProt P68431 2-11, looked up) [histone H3K4me2 10mer peptide], the binding result is “binds”.

A further test deals with T3, GST–PHD1 Y294A (KDM5A S287–K347). Kind of test: fluorescence polarisation.
Settings: not given
In the case of ARTK(Me3)QTARKS (peptide, UniProt P68431 2-11, looked up) [histone H3K4me3 10mer peptide], the binding result is on record as “binds”.

For the molecule ARTK(Me)QTARKS (peptide, UniProt P68431 2-11, looked up) [histone H3K4me1 10mer peptide], the binding result is given as “binds”.

In the case of ARTK(Me2)QTARKS (peptide, UniProt P68431 2-11, looked up) [histone H3K4me2 10mer peptide], the binding result is “binds”.

In the next test the target is T4, GST–PHD1 WT (KDM5A S287–K347). Kind of test: fluorescence polarisation.
Settings: not given
Turning to ARTK(Me3)QTARKS (peptide, UniProt P68431 2-11, looked up) [histone H3K4me3 10mer peptide], the binding result is “binds”.

Turning to ARTK(Me)QTARKS (peptide, UniProt P68431 2-11, looked up) [histone H3K4me1 10mer peptide], the binding result was “binds”.

With ARTK(Me2)QTARKS (peptide, UniProt P68431 2-11, looked up) [histone H3K4me2 10mer peptide], the binding result is “binds”.

For ARTKQTARKS (peptide, UniProt P68431 2-11, looked up) [histone H3 10mer peptide (A1–S10), unmodified], the binding result is reported as “binds”.

The next test has as its target T5, GST–PHD1 D292N (KDM5A S287–K347). Kind of test: fluorescence polarisation.
Settings: not given
On to ARTK(Me3)QTARKS (peptide, UniProt P68431 2-11, looked up) [histone H3K4me3 10mer peptide], for which the binding result is “binds”.

For ARTK(Me)QTARKS (peptide, UniProt P68431 2-11, looked up) [histone H3K4me1 10mer peptide], the binding result is “binds”.

For the molecule ARTK(Me2)QTARKS (peptide, UniProt P68431 2-11, looked up) [histone H3K4me2 10mer peptide], the binding result is “binds”.

In the case of ARTKQTARKS (peptide, UniProt P68431 2-11, looked up) [histone H3 10mer peptide (A1–S10), unmodified], the binding result was “binds”.

Another test deals with PHD1 (S287–E344) of KDM5A. Kind of test: 2D 1H,15N HSQC NMR peptide titration. The class given is binding. To be noted: 200 μM 15N-labeled PHD1, 298 K, pH 7.5. A digest of the protocol: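 15N-labelled KDM5A PHD1 (S287–E344) from GST fusion, GST removed by TEV, then Ni-resin pass and gel filtration. […] Buffer was 50 mM HEPES, NaCl, 0.5 mM TCEP, 0.1 mM ZnCl2, pH 7.5, 5% D2O, 298 K. CSP = √[(ΔH² + (0.2ΔN)²)/2].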
Take H3 10mer: H3 10mer (A1–S10): the “interaction strength indicated by slow–intermediate exchange” value is “low–micromolar affinity”.

Turning to H3K4me1: H3K4me1 10mer peptide, the “interaction strength indicated by slow–intermediate exchange” value was “strong interactions, comparable to those with unmodified H3”.

For the next test, the system named is GST–PHD1 (KDM5A) Y294F. Kind of test: Fluorescence polarization binding, Y294F mutant. Conditions: FP, H3K4 10mer peptides.
As for H3K4me2: H3K4me2 10mer peptide, the “impact of mutation on binding” value is “minimal impact on binding”.

Turning to H3K4me3: H3K4me3 10mer peptide, the “impact of mutation on binding” value is on record as “minimal impact on binding”.

For another test, the target named is PHD1KDM5B.
Assay: not given
To be noted: ref [13],[14]; cited from earlier work.
H3K4me2: H3K4me2 10mer peptide: the Kd is more than 80 µM.

On to H3K4me3: H3K4me3 10mer peptide, for which the equilibrium dissociation constant (Kd) is more than 80 µM.

(Values after publication PMC8380758 (ACS chemical biology, 2021).)
